Reference: ChEMBL document CHEMBL5696442, “Discovery of type II inhibitors of TGFβ-activated kinase 1 (TAK1) and mitogen-activated protein kinase kinase kinase kinase 2 (MAP4K2)” (J Med Chem, 2015)

Key:
[1] = biological target: Proto-oncogene tyrosine-protein kinase Src (Homo sapiens, UniProt P12931); assay: Inhibition of SRC Lys1 labeling site in human A-375 cells at 5 uM by KiNativ Profiling analysis relative to control; type: cell-based
[2] = biological target: Calcium/calmodulin-dependent protein kinase type 1 (Homo sapiens) (UniProt Q14012); assay: Inhibition of CAMK1 alpha Lys1 labeling site in human A-375 cells at 5 uM by KiNativ Profiling analysis relative to control; type: cell-based
In short: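 Intact A375 melanoma cells were treated with compound at 5 or 0.5 μM, then lysed. Lysate kinases were labeled with a lysine-reactive ATP or ADP-biotin probe (KiNativ). Inhibition is read as protection of each kinase labeling site from probe labeling.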

[3] = biological target: Mitogen-activated protein kinase kinase kinase kinase 4 (Homo sapiens, UniProt O95819); assay: Inhibition of ZC1 Lys2 labeling site in human A-375 cells at 0.5 uM by KiNativ Profiling analysis relative to control; type: cell-based
[4] = biological target: Cyclin-dependent kinase 1 (Homo sapiens) (UniProt P06493); assay: Inhibition of CDC2 Lys2 labeling site harbouring VLHRDLKPQNLLIDDKGTIK in human A-375 cells at 5 uM by KiNativ Profiling analysis relative to control; type: cell-based
In short: (§1)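 Live A375 melanoma cells were treated with compound at 5 or 0.5 μM. The cells were then lysed, and the lysates were labeled with a lysine-reactive ATP or ADP-biotin acyl probe (KiNativ). Inhibition is the compound's protection of each kinase labeling-site peptide from probe labeling, relative to untreated control.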

[5] = biological target: Calcium/calmodulin-dependent protein kinase type II subunit gamma (Homo sapiens) (UniProt Q13555); assay: Inhibition of CaMK2g Lys1 labeling site harbouring TSTQEYAAKIINTK in human A-375 cells at 0.5 uM by KiNativ Profiling analysis relative to control; type: cell-based; in short: as §1
[6] = biological target: Cyclin-dependent kinase 4 (Homo sapiens) (UniProt P11802); assay: Inhibition of CDK4 Lys2 labeling site in human A-375 cells at 0.5 uM by KiNativ Profiling analysis relative to control; type: cell-based; in short: as §1
[7] = biological target: Focal adhesion kinase 1 (Homo sapiens) (UniProt Q05397); assay: Inhibition of FAK Lys1 labeling site in human A-375 cells at 0.5 uM by KiNativ Profiling analysis relative to control; type: cell-based
In short: (§2)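 Live A375 melanoma cells were treated with compound at 5 or 0.5 μM, then lysed. Lysates were labeled with a lysine-reactive ATP or ADP-biotin probe. Read-out was the compound's protection of kinase labeling sites from probe labeling (KiNativ).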

[8] = biological target: T1, Phosphatidylinositol 5-phosphate 4-kinase type-2 gamma (Homo sapiens) (UniProt Q8TBX8); assay: Inhibition of PIP4K2C ATP labeling site harbouring VKELPTLK in human A-375 cells at 0.5 uM by KiNativ Profiling analysis relative to control; type: cell-based; in short: as §2
T1 sequence (whole entry): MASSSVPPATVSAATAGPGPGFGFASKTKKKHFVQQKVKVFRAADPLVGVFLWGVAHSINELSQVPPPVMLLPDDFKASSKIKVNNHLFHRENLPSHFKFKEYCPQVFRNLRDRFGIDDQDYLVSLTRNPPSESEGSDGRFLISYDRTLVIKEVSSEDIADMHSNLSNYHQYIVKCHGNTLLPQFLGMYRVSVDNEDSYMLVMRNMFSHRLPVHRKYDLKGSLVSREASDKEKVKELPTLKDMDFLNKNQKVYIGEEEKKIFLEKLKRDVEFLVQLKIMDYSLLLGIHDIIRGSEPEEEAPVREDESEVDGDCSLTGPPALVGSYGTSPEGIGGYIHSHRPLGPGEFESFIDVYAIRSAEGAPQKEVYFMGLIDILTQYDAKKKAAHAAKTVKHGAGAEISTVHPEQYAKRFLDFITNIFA

[9] = biological target: Serine/threonine-protein kinase WNK1 (Homo sapiens) (UniProt Q9H4A3); assay: Inhibition of Wnk1 ATP Loop labeling site in human A-375 cells at 0.5 uM by KiNativ Profiling analysis relative to control; type: cell-based
[10] = biological target: 5'-AMP-activated protein kinase catalytic subunit alpha-1 (Homo sapiens) (UniProt Q13131); assay: Inhibition of AMPKa1 ATP Loop labeling site in human A-375 cells at 0.05 uM by KiNativ Profiling analysis relative to control; type: cell-based
[11] = biological target: 5'-AMP-activated protein kinase catalytic subunit alpha-2 (Homo sapiens) (UniProt P54646); assay: Inhibition of AMPKa2 Lys1 labeling site in human A-375 cells at 0.05 uM by KiNativ Profiling analysis relative to control; type: cell-based
[12] = biological target: Serine/threonine-protein kinase 26 (Homo sapiens) (UniProt Q9P289); assay: Inhibition of MST4 ACT labeling site in human A-375 cells at 0.05 uM by KiNativ Profiling analysis relative to control; type: cell-based
[13] = biological target: Serine/threonine-protein kinase 38-like (Homo sapiens) (UniProt Q9Y2H1); assay: Inhibition of NDR2 Lys2 labeling site in human A-375 cells at 0.05 uM by KiNativ Profiling analysis relative to control; type: cell-based
[14] = biological target: T2, Mitogen-activated protein kinase 13 (Homo sapiens) (UniProt O15264); assay: Inhibition of p38delta Lys2 labeling site in human Huh-7 cell lysate at 1 uM by KiNativ Profiling analysis relative to control; type: subcellular
T2 sequence (whole entry): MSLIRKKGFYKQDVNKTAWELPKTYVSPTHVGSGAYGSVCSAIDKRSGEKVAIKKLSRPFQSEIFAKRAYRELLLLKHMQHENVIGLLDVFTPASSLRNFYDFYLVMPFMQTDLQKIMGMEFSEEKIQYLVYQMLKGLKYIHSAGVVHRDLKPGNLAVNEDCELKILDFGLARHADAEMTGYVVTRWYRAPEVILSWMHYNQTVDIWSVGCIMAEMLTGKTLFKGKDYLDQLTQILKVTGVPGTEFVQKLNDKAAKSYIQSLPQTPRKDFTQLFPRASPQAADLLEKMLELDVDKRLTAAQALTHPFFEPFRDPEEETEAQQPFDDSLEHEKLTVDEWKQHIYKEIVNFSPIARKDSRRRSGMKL

5'-AMP-activated protein kinase catalytic subunit alpha-2 (Homo sapiens), sequence (P54646 whole entry, looked up): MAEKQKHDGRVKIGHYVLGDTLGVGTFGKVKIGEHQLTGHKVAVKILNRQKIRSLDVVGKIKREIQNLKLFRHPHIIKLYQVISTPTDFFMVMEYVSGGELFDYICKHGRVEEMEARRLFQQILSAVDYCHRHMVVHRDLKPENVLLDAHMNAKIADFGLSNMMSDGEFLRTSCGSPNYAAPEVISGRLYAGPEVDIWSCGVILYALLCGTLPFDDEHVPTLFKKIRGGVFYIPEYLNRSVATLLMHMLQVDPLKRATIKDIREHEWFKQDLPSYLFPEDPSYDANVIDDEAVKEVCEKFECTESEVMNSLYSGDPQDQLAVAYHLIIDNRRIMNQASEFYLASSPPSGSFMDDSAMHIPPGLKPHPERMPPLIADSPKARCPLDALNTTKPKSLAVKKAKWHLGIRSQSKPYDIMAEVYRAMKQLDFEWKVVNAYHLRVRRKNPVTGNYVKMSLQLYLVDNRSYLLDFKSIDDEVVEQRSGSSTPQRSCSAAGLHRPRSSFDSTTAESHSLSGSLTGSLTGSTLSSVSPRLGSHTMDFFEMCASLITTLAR
Cyclin-dependent kinase 4 (Homo sapiens), sequence (P11802 whole entry): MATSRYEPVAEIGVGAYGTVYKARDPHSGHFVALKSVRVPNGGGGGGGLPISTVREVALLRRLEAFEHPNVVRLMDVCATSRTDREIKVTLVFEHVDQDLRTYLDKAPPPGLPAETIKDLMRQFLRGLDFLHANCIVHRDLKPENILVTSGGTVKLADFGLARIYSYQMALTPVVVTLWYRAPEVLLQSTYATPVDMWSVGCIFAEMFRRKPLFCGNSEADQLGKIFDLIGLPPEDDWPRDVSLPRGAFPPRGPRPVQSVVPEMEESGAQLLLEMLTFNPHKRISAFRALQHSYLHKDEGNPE
Serine/threonine-protein kinase 38-like (Homo sapiens), sequence (Q9Y2H1 2-464 limits assumed): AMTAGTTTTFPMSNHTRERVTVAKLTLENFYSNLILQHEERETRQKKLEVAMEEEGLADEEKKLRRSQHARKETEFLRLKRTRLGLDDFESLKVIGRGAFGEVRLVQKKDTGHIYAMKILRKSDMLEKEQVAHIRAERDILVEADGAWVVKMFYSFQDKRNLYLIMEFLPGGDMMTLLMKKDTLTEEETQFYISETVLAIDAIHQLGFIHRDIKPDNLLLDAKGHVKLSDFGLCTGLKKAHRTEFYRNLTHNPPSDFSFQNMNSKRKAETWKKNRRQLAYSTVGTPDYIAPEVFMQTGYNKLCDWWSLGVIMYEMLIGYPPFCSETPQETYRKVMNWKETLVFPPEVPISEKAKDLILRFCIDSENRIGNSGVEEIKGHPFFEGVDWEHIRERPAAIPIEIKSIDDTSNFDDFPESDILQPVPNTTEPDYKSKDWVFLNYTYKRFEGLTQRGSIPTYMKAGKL
Serine/threonine-protein kinase 26 (Homo sapiens), sequence (Q9P289 2-416 limits assumed): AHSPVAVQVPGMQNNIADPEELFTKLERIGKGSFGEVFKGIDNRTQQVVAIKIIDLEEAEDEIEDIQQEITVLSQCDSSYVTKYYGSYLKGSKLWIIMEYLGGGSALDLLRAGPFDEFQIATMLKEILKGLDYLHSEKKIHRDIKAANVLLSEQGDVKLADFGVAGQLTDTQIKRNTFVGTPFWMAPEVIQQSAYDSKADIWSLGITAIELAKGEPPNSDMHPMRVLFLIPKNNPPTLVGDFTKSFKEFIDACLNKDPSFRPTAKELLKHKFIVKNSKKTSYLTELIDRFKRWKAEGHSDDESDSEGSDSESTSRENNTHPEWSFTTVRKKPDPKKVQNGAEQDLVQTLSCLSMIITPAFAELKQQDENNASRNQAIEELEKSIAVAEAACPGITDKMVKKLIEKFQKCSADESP
Calcium/calmodulin-dependent protein kinase type 1 (Homo sapiens), sequence (Q14012 whole entry, looked up): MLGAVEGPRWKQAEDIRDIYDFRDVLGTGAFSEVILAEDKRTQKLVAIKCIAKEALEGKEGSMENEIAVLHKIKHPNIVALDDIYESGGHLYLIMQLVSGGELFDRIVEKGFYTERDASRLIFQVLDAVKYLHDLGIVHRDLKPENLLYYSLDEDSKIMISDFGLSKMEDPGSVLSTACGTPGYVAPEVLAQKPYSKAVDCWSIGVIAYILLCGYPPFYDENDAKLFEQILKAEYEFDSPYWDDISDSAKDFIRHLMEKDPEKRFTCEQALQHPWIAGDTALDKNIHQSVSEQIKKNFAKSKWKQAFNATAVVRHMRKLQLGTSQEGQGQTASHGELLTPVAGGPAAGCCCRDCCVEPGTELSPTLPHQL
5'-AMP-activated protein kinase catalytic subunit alpha-1 (Homo sapiens), sequence (Q13131 whole entry, looked up): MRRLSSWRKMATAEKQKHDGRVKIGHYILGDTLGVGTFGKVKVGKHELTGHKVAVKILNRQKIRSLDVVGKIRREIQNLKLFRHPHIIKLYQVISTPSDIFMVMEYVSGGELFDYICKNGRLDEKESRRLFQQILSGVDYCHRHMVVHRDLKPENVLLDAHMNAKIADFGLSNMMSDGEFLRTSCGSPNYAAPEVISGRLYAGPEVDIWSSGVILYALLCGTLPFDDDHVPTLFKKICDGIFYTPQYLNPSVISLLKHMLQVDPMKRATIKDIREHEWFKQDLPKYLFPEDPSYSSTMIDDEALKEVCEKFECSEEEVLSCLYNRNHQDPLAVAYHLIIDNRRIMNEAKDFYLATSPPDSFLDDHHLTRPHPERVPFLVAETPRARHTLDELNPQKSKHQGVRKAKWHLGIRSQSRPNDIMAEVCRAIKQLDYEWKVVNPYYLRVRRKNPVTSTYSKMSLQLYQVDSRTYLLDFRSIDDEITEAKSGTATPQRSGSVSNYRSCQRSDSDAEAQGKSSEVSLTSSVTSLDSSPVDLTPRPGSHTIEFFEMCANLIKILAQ
Cyclin-dependent kinase 1 (Homo sapiens), sequence (P06493 whole entry, looked up): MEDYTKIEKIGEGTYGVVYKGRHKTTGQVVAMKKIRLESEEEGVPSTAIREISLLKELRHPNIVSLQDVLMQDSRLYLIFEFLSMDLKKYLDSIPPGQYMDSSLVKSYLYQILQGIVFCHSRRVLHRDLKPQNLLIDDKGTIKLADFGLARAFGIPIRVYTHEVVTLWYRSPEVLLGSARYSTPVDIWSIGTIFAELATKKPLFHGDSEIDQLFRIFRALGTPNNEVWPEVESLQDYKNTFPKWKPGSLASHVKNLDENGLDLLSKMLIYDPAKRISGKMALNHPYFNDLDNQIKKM
Proto-oncogene tyrosine-protein kinase Src, sequence (P12931 2-536 limits assumed): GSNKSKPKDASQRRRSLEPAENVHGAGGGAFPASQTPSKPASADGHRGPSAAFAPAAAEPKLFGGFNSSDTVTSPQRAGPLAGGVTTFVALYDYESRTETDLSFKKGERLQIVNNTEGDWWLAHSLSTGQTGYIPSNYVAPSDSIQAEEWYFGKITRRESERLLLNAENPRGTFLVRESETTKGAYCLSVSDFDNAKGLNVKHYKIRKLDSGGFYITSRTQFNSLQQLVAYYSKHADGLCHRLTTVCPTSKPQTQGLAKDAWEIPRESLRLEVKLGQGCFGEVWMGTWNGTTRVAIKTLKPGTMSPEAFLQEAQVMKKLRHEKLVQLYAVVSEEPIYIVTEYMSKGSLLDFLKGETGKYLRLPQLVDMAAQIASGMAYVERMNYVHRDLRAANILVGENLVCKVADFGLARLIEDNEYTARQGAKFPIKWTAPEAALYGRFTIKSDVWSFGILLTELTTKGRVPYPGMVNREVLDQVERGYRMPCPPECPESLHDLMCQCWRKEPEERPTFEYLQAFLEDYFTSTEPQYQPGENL
Mitogen-activated protein kinase kinase kinase kinase 4, sequence (O95819 2-1239 limits assumed): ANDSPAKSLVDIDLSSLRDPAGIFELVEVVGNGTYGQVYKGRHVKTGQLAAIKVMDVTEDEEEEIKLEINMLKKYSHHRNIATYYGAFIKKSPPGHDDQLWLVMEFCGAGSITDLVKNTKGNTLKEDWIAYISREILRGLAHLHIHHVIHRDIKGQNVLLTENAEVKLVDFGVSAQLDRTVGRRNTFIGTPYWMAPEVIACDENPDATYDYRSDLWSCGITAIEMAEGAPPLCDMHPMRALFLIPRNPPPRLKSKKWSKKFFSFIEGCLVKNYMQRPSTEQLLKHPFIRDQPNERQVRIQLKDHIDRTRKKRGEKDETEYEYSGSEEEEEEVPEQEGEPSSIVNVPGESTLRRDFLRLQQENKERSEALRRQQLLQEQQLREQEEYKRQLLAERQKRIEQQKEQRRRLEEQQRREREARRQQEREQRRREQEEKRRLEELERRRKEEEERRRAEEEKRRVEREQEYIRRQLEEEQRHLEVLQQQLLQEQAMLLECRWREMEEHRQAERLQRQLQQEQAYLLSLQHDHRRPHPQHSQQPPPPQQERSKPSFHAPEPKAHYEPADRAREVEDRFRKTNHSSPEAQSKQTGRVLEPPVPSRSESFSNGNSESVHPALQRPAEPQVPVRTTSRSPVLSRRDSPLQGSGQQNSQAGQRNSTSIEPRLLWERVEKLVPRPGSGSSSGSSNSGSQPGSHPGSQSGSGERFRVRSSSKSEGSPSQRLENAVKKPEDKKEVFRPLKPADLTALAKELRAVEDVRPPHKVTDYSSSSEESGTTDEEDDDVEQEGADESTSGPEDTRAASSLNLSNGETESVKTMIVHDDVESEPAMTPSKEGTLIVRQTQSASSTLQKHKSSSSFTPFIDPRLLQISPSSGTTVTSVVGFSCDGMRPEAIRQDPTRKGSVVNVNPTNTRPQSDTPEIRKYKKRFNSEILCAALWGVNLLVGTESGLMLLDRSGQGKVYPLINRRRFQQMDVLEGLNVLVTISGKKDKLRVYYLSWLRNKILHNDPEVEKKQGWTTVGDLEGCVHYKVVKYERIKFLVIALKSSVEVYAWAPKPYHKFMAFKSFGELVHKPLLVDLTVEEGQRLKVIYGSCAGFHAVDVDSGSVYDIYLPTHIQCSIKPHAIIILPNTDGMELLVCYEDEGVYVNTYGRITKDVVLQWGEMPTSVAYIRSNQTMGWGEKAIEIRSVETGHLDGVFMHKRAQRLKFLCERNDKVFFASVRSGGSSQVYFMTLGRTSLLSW

## CCN1CCN(Cc2ccc(NC(=O)c3ccc(C)c(Oc4ccnc5[nH]ccc45)c3)cc2C(F)(F)F)CC1
[1]
  inhibition: > 92%
[2]
  inhibition: 91.8%
[3]
  inhibition: 70.8%
[4]
  inhibition: 34.7%
[5]
  inhibition: 19.2%
[6]
  inhibition: 5.7%
[7]
  inhibition: 9.3%
[8]
  inhibition: -1.8%
[9]
  inhibition: 11.4%
[10]
  inhibition: -4.4%
[11]
  inhibition: 13.4%
[12]
  inhibition: 22.4%
[13]
  inhibition: 14.8%

## CNc1cc(Oc2cc(C(=O)Nc3cc(-n4cnc(C)c4)cc(C(F)(F)F)c3)ccc2C)ncn1
[14]
  inhibition: 5.5%

## CNc1cc(Oc2cc(C(=O)Nc3cc(N4CCN(C)CC4)cc(C(F)(F)F)c3)ccc2C)ncn1
[14]
  inhibition: 12.8%

## CCN1CCN(Cc2ccc(NC(=O)c3ccc(C)c(/C=C/c4cnc5[nH]ccc5c4OC)c3)cc2C(F)(F)F)CC1
[1]
  inhibition: > 92%
[2]
  inhibition: 31.9%
[3]
  inhibition: 48.1%
[4]
  inhibition: -3.1%
[5]
  inhibition: 34.3%
[6]
  inhibition: 9.2%
[7]
  inhibition: -2%
[8]
  inhibition: 9.2%
[9]
  inhibition: 15.3%
[10]
  inhibition: -8.8%
[11]
  inhibition: 7.4%
[12]
  inhibition: 13.5%
[13]
  inhibition: 11.6%
